Mcl1-Bid inh: disrupts binding of human Mcl-1 to Bid peptide. TR-FRET Mcl-1/Bid-Dy647 peptide binding, 1536-well. 220,000 compounds, 0.97% hits. inhibition, % at 21.7 µM. AID 1021. Q07820;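 active = compounds that cut the binding signal by more than half at the single screening dose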;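 note: His-tagged Mcl-1 with europium anti-His antibody binding Bid BH3 peptide; 0% = Mcl-1 plus peptide wells and 100% = peptide-only wells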
Mcl1 Noxa PPI: disrupts binding of human Mcl-1 to Noxa peptide | TR-FRET Mcl-1/Noxa peptide binding, 2 h | inhibition, % at 21.7 µM | Q07820 | 220,000 compounds, 1.5% hits;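 active = compounds that cut the protein-peptide binding signal by more than 50% relative to plate controls in a single-dose test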;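 note: His-tagged Mcl-1 with rhodamine Noxa BH3 peptide and terbium anti-His antibody; 0% = Mcl-1 plus Noxa peptide wells and 100% = peptide-only wells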
Bim-Mcl-1: inhibitors of Bim-Mcl-1 interaction, human | Q07820 | Bead-based flow cytometry, Bim peptide-Mcl-1 binding | 190,000 compounds, 0.1% hits | AID 1009 | inhibition, % at 10 µM; in the data active = inhibition above about 40%;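 note: 0% = no compound tracer wells and 100% = peptide blocker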
14-3-3 Bad PPI: disrupts binding of bovine 14-3-3 zeta to phospho-Bad peptide; AID 781; inhibition, % at 21.7 µM; P63103; 220,000 compounds, 0.71% hits; TR-FRET 14-3-3zeta/Dy647-pBad peptide displacement, 1 h;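 active = inhibition above about 70%, limit read from the data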;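 note: 0% = full 14-3-3 plus peptide FRET controls and 100% = background without 14-3-3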
Target sequence (P63103 whole entry, looked up): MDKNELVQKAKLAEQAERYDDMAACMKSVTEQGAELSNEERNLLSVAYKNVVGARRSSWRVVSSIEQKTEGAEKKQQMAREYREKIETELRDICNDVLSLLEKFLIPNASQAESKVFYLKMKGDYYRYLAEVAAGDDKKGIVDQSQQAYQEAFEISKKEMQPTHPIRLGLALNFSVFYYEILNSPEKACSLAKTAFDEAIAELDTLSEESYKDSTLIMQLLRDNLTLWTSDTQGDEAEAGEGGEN
Hck-Nef inh: inhibitors of human Hck kinase activated by Nef; inhibition, % at 20 µM; 220,000 compounds, 0.68% hits; Recombinant Hck-YEEI plus Nef, Z-Lyte FRET kinase assay; P08631;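 active = Hck-Nef kinase inhibition above about 50%, limit read from the data; inactive = inhibition below that limit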;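 note: 0% = DMSO with Hck plus Nef and 100% = Hck alone without Nef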
Target sequence (P08631 whole entry, looked up): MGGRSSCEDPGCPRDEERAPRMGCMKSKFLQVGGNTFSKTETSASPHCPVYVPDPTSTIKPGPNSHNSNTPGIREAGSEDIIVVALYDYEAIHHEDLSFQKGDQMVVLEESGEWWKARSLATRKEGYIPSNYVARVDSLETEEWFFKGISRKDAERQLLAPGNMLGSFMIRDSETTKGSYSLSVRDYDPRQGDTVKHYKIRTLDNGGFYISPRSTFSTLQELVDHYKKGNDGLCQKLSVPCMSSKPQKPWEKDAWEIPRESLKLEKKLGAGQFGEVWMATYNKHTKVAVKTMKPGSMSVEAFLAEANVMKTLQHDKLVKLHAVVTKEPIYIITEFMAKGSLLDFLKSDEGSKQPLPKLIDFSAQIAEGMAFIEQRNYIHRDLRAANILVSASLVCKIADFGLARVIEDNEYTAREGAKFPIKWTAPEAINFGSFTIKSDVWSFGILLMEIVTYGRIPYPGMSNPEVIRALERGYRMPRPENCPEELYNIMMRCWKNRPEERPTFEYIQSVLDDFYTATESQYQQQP
Calb biofilm kill: mixtures killing C. albicans biofilm. C. albicans biofilm persisters + clotrimazole, fluorescence viability; primary screen in compound mixtures of four per well. inhibition, % at 7.6 µM. 120,000 compounds, 0.02% hits. AID 1242;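 active = inhibition above 30.3% in the primary screen of four-compound pools, then above 30% when the compound was retested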;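 note: compounds exposed to preformed 24 h biofilms for 48 h; 0% = untreated biofilm control and 100% = clotrimazole plus chlorhexidine kill blank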
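Probe or stimulus – Clotrimazole 50 µg/mL co-treatment · System – C. albicans biofilms · Schedule – 24 h biofilm formation, then 48 h compound exposure, 37 °C · Evaluation – percent inhibition of biofilm viability · Technique – 2-h Alamar Blue fluorescence, 535/590 nm excitation/emission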
An asterisk follows results filed as active; . = not tested or not shown; [ ] = another dose, or the depositor's remark. A selection: hits, their analogues and other compounds. The true share with any hit is near 3.2%.

SMILES | Mcl1-Bid inh | Mcl1 Noxa PPI | Bim-Mcl-1 | 14-3-3 Bad PPI | Hck-Nef inh | Calb biofilm kill
CC(C)CC(=O)N1CCN(CC2CC=CCC2)CC1 (stereo not drawn) | 56.8* | 38.4 | 0.0 | 76.8* | 5.1 | 15.0
C#CCn1cc(/C=N/NC(=O)COc2cccc3cccnc23)c2ccccc21 | 85.5* | 69.7* | -7.0 | 92.1*[fluorescence artefact?] | 31.4 | 17.5
COc1cc(NC(=S)Nc2ncccc2C)cc(OC)c1OC | -47.3 | -2.2 | 2.0 | -3.3 | -0.8 | 6.3
CC1=NOC(=O)/C1=C\c1ccc(-c2ccc(Cl)cc2Cl)o1 | 88.1* | 87.3* | -4.0 | 61.7 | 47.5 | .
O=C(NCCCN1CCCC1=O)NC1CCCCC1 | -7.7 | 12.2 | 54.0* | -0.2 | -19.7 | .
CCn1c(CSc2nc3ccccc3s2)nnc1SCC(=O)c1ccc(Cl)cc1 | -10.3 | -1.4 | -2.0 | -9.4 | 1.9 | .
Cc1ccccc1OCC(=O)NCCC1=CCCCC1 | -19.3 | -4.2 | -8.0 | 82.5* | 2.3 | 7.6
O=C(O)c1c[nH]c2ccc(F)cc2c1=O | 15.6 | -1.3 | 2.0 | 7.5 | 7.3 | 6.2
COc1ccc(C(CC(=O)N2CCCC(C)C2)c2c(OC)cc(OC)c3c(-c4ccccc4)cc(=O)oc23)cc1 (stereo not drawn) | -102.5 | 59.3* | . | 24.1 | -6.6 | 24.4
CC(=O)c1c(O)c2ccccc2n(C)c1=O | -21.1 | 51.4* | 0.0 | 3.4 | -6.2 | 9.7
Cc1sc2ncnc(NCCN3CCOCC3)c2c1C | 54.7* | 17.1 | -5.0 | 15.3 | -10.5 | .
COc1ccc(-n2c(SCc3cccnc3)nc3c(c2=O)SCC3)cc1OC | -30.7 | -6.2 | 3.0 | -13.7 | 29.0 | 13.6
CCc1ccc2nc(N3C(=O)C(O)=C(C(=O)c4ccco4)C3c3cccs3)sc2c1 (stereo not drawn) | 19.1 | 53.0* | 1.0 | 2.8 | 4.9 | .
N#C/C(=C\C1=C(N2CCOCC2)C(=C\c2ccc(Cl)cc2)/CC1)C(=O)Nc1ccccc1F | 62.5* | 45.4 | 2.0 | 73.3*[fluorescence artefact?] | 13.1 | 8.4
Cc1nc(-c2ccccc2)sc1C1(C)CC(c2c(Cl)cccc2Cl)=NO1 (stereo not drawn) | 9.7 | 9.9 | . | 0.6 | 19.3 | 16.9
CCc1cccc(CC)c1NC(=O)CSc1nnc(CCC(=O)O)c(=O)[nH]1 | 7.8 | 9.0 | 1.0 | -5.5 | 26.2 | 1.1
O=C(c1ccccc1CCc1ccccc1)N1CCOCC1 | 57.2* | 2.1 | -4.0 | 9.5 | 12.3 | .
CSc1nc(=O)n2cccc(C)c2n1 | -5.3 | 4.2 | 0.0 | 97.2*[fluorescence artefact?] | 3.2 | .
CCCCN(C)CCCNC(=O)c1cn(CC)c2ccc(S(=O)(=O)N3CCc4ccccc4C3)cc2c1=O | 10.3 | 52.7* | 0.0 | 5.5 | 25.6 | 12.7
O=C(/C=C/c1ccc(O)c(O)c1)O[C@H](Cc1ccc(O)c(O)c1)C(=O)O | -104.6 | 92.5* | . | 61.4 | 51.8* | 14.7
CCOC(=O)N1CCN(C(=O)c2ccc(OC)c(OC)c2)CC1 | -38.3 | 11.3 | -1.0 | -7.5 | 0.8 | .
Cn1ncc(SCc2ccccc2)c(Cl)c1=O | -17.9 | 13.9 | . | 4.3 | 8.3 | 17.4
N=c1c2c(-c3ccccc3)c(-c3ccccc3)oc2ncn1CCCN1CCOCC1 | -11.3 | -13.0 | -2.0 | 10.0 | 5.9 | .
Cc1cccc(OCc2nc(C#N)c(NCc3ccc4c(c3)OCO4)o2)c1 | 82.9* | 8.0 | 0.0 | -10.8 | 0.4 | .
O=C(c1ccc(Cl)cc1)N1CCCCC(Cl)C1=O (stereo not drawn) | -1.7 | 5.6 | -2.0 | 13.6 | 19.2 | 5.9
SMILES | Mcl1-Bid inh | Mcl1 Noxa PPI | Bim-Mcl-1 | 14-3-3 Bad PPI | Hck-Nef inh | Calb biofilm kill
Cc1cc(C)c2c(NC(=S)Nc3ccccc3)n[nH]c2n1 | -37.0 | 60.2* | 1.0 | -14.4 | 29.4 | 11.1
Cc1ncsc1CCOC(=O)c1cccnc1 | 54.2* | 23.7 | 0.0 | 70.0 | 2.6 | .
CC(Oc1ccc(Cl)cc1Cl)C(=O)N(C)c1ccccc1 (stereo not drawn) | 94.2* | 15.9 | 0.0 | -6.5 | 19.2 | 20.9
O=C(NCc1cccs1)C1CCCN(S(=O)(=O)c2cnc[nH]2)C1 (stereo not drawn) | -20.3 | 0.9 | 1.0 | -4.6 | 1.9 | .
CCCC/C(C)=N/NC(=O)c1cn(-c2ccccc2)nc1-c1ccccc1 | 4.7 | 15.7 | -4.0 | 2.4 | 2.7 | 17.7
O=C(Oc1ccc2c(c1)OCO2)c1cc2c(s1)CCC2 | -42.4 | 56.9* | -1.0 | -6.2 | 8.9 | .
CC(C)OC(=O)Cn1cnc2ccc(Br)cc2c1=O | 0.4 | 106.7* | -3.0 | 4.9 | -0.7 | .
CC(C)(C)C(=O)Nc1ccc(N2CCCC2)cc1 | -54.9 | 56.5* | -1.0 | -3.0 | -3.0 | .
COc1ccc(N2CCN(Cc3nnnn3C3CCCCC3)CC2)cc1 | -53.4 | -0.4 | 3.0 | -11.2 | 18.8 | 12.9
CN1CCN(CC(=O)NC2CCCCC2)CC1 | 53.7* | 12.2 | -1.0 | 71.0* | -0.9 | .
CCC(=O)Oc1ccc(-c2cnc3ccccc3n2)cc1 | 14.0 | . | -1.0 | 6.2 | 1.3 | .
Cc1cc(O)c(Oc2cc(C)cc(O)c2O)c(O)c1 | -7.9 | 60.9* | -3.0 | 5.5 | -8.5 | 19.8
COC(=O)/C=C1/SC(=Nc2ccc(C)cc2C)NC1=O | 98.1* | 21.5 | 0.0 | 0.2 | -0.2 | .
Nc1c(N)c2ccccc2oc1=O | -74.6 | -4.3 | 0.0 | 2.5 | 2.3 | .
COc1ccc(C(=O)N2CCN(Cc3ccccc3C)CC2)cc1OC | 75.1* | 12.3 | 0.0 | 53.1 | 0.2 | .
Nc1c(C(=O)N/N=C/c2cccnc2)oc2nc(-c3ccco3)cc(-c3ccco3)c12 | -17.5 | 48.2 | . | -2.4 | 64.1* | 6.9
O=C(Nc1ncc(S(=O)(=O)c2ccc([N+](=O)[O-])cc2)s1)c1cccc2ccccc12 | -0.3 | 11.6 | -1.0 | -19.1 | 3.9 | 10.1
Cc1nc2ccccn2c1-c1csc(Nc2cccc(O)c2)n1 | -48.4 | 35.8 | 2.0 | -10.2 | 25.4 | 17.5
Cc1nn2c(C(F)(F)F)c3c(nc2c1-c1ccccc1)CCC3 | -15.1 | 11.7 | -4.0 | -1.4 | 21.2 | 28.1
CCn1c(C)nc2cc(C(=O)n3cc(C(=O)c4ccccc4O)cn3)ccc21 | -16.2 | 1.7 | 0.0 | -3.5 | 88.9* | .
CN1CCN(CCCCOc2ccccc2C=O)CC1 | 55.8* | 14.2 | -3.0 | 61.9 | 22.4 | 11.1
c1ccc(-c2oc3ncnc(NCCCn4ccnc4)c3c2-c2ccccc2)cc1 | -35.3 | -19.7 | 1.0 | -3.9 | 19.1 | .
Cc1cc(C)cc(N2C(=O)CC(n3nc(C)cc3C)C2=O)c1 (stereo not drawn) | 5.6 | 14.3 | 0.0 | -3.8 | 3.9 | .
COc1ccc(-c2nnc3n2-c2ccccc2SC3)cc1OC | -6.3 | 13.7 | -3.0 | 78.1* | -1.1 | .
O=C(CSc1nnnn1-c1ccc(F)cc1)c1ccc(O)c(O)c1 | -14.9 | 56.9* | -1.0 | -1.7 | 2.6 | 9.4
CCOc1ccc(N2C(=O)CC(n3ccc(C)n3)C2=O)cc1 (stereo not drawn) | -0.4 | -4.9 | . | 9.8 | 2.1 | 6.5
